Measured values as given in article PMC5970965 (Prostaglandins & other lipid mediators, 2018).

Columns and labels:
rat sEH enzyme = molecular target: T1, rat sEH enzyme (Rattus norvegicus, UniProt P80299); assay: rat sEH inhibition assay; type: biochemical
T1 sequence (P80299 1-554): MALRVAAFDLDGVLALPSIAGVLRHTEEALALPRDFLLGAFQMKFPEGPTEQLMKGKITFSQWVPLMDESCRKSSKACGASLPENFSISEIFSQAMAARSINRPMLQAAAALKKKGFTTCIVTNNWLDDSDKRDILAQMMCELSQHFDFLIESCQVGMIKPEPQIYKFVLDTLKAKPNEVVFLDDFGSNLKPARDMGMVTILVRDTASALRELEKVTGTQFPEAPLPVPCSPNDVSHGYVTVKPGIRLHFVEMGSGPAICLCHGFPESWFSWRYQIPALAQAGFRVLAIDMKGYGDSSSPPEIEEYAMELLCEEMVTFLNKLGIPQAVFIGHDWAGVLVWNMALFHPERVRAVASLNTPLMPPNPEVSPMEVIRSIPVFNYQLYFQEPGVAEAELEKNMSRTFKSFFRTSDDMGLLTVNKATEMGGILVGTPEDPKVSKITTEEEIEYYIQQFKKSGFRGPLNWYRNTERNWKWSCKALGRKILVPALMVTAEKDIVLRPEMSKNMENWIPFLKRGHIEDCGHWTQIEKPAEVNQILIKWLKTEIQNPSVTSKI

Human sEH = molecular target: T2, Human sEH (Homo sapiens, UniProt P34913); assay: human sEH inhibition assay, fluorescent substrate CMNPC; type: biochemical
T2 sequence (P34913 1-555): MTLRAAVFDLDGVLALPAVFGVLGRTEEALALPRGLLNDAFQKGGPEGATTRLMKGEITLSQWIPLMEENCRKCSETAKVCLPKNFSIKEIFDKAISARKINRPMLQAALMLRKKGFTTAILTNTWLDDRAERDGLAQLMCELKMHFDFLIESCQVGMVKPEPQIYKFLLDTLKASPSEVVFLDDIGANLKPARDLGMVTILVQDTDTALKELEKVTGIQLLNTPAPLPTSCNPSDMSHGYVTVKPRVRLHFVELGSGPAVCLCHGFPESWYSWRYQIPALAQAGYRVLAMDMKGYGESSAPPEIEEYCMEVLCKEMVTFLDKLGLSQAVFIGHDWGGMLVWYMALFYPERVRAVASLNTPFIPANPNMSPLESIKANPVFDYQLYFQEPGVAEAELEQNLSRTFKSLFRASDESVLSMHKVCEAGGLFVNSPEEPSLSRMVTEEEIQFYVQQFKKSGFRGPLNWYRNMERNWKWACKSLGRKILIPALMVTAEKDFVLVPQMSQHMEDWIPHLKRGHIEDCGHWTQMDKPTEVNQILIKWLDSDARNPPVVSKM

[1] = molecular target: T3, fatty acid amide hydrolase (FAAH) (Homo sapiens, UniProt O00519); assay: FAAH inhibition assay, substrate OMP; type: biochemical
T3 sequence (O00519 1-579): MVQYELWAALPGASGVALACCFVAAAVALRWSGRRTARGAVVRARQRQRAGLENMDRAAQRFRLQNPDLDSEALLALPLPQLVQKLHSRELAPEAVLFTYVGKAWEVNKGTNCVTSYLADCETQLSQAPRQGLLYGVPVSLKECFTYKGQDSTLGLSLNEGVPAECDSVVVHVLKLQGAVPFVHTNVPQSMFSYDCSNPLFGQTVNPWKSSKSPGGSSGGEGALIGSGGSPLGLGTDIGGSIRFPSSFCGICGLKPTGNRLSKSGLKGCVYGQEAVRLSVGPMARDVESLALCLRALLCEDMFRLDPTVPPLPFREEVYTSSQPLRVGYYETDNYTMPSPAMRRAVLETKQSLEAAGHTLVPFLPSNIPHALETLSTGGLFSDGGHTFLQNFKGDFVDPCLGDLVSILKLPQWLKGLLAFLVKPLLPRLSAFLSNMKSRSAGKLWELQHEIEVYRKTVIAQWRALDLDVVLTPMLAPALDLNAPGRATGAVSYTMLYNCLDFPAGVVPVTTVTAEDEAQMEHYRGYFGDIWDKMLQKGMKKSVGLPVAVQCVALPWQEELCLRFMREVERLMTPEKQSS
Summary of the method: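 FAAH activity was followed fluorimetrically (excitation 303 nm, emission 394 nm) at 37 °C using N-(6-methoxypyridin-3-yl)octanamide (OMP) at a final concentration of 50 μM. The reaction buffer was 0.1 M sodium phosphate, pH 8, containing 0.1 mg/mL BSA. Each experiment was run in triplicate, and values are given as average ± SD.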

[2] = rat liver microsomal metabolic stability; type: in vitro ADME; details: for half-life / microsomal CLint: both, rat, rat liver microsomes; for microsomal CLint: app (rat liver microsomes)
[3] = cited from earlier work
[4] = human liver microsomal metabolic stability; type: in vitro ADME; details: both, human liver microsomes
[5] = apparent intrinsic clearance, CLint = k/P

SMILES	IC50 (rat sEH enzyme) [µM]	IC50 (Human sEH) [µM]	IC50 [1] [µM]	half-life [2] [h]	microsomal CLint [2, 5] [µL/min/mg]	CLint, app (human liver microsomes), previously published value in parenthesis [3] [µL/min/mg]	half-life [4] [h]	microsomal CLint [4] [µL/min/mg]	CLint, app (rat liver microsomes) [2, 5] [µL/min/mg]
Cc1ccc(S(=O)(=O)N2CCC(C(=O)Nc3ccc4cc(C(=O)O)ccc4c3)CC2)c(C)c1 [Compound 3, 6-(1-((2,4-dimethylphenyl)sulfonyl)piperidine-4-carboxamido)-2-naphthoic acid]	0.141 ± 0.02	0.085	23	0.433	53.3	6.3	3.1	7.5	–
[2H]c1c([2H])c(S(=O)(=O)N2CCC(C(=O)Nc3ccc4cc(C(=O)O)ccc4c3)CC2)c(C([2H])([2H])[2H])c([2H])c1C([2H])([2H])[2H] [Compound 3i, 6-(1-((2,4-bis(methyl-d3)phenyl-3,5,6-d3)sulfonyl)piperidine-4-carboxamido)-2-naphthoic acid]	–	0.106	8.8	> 1	~20	–	> 4	< 5.8	<23.1
